Assay results taken from PMC10993133 (iScience, 2024).

Tests used:
Format in all cases: cell-based, human
MCF7 cells [1] = experiment: Mitochondrial membrane potential; details: MCF7, 1 µM, 30 hrs, JC-1, n=4
Procedure, shortened: (§1)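 MCF7 and MDAMB231 cells in DMEM with 10% FCS were treated 30 hrs with Dox or encapsulated test compound, then harvested. They were incubated with shaking in JC-1 (2.5 µg/mL) in PBS at 37°C for 30–35 min. Cells were washed three times for 5 min in cold PBS and resuspended. ΔΨM was taken as the 590/530 nm fluorescence ratio. Means ± S.E., n=4.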

MDAMB231 cells [2] = experiment: Mitochondrial membrane potential; details: MDAMB231, 1 µM, 30 hrs, JC-1, n=4
Procedure, shortened: as §1

MCF7 cells [3] = experiment: ROS generation; details: MCF7, 1 µM, 24 hrs, CM-H2DCFDA, n=4
Procedure, shortened: (§2)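 MCF7 or MDAMB231 cells were treated 24 hrs with Dox or encapsulated test compound. Cells were scraped, pelleted and washed twice in chilled PBS, then loaded with CM-H2DCFDA (5 µM) in PBS for 20 min in the dark at 37°C. After washing, cells were lysed in PBS with 1% Tween 20. DCF fluorescence was read at ex 480/em 530 nm. Means ± S.E., n=4, versus vehicle control.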

MDAMB231 cells [4] = experiment: ROS generation; details: MDAMB231, 1 µM, 24 hrs, CM-H2DCFDA, n=4
Procedure, shortened: as §2

MCF7 cells [5] = experiment: DNA fragmentation assay; details: MCF7, 30 hrs exposure, agarose gel
Procedure, shortened: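 MCF7 cells were seeded at 1 × 10^6 per well and exposed 30 hrs. They were lysed at RT in 0.5% Triton X-100, 15 mM EDTA, 20 mM Tris HCl. DNA was extracted with phenol/chloroform/isoamyl alcohol (25:24:1), then treated 1 hr with RNase (0.1 mg/mL) and proteinase K (1 mg/mL). It was precipitated overnight at −20°C with sodium acetate/ethanol, run on 2% agarose and stained with ethidium bromide.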

COc1cccc2c1C(=O)c1c(O)c3c(c(O)c1C2=O)C[C@@](O)(C(=O)CO)C[C@@H]3O[C@H]1C[C@H](N)[C@H](O)[C@H](C)O1 [Dox, doxorubicin]
mitochondrial membrane potential (ΔΨM) (MCF7 cells [1]): loss of mitochondrial membrane potential | mitochondrial membrane potential (ΔΨM) (MDAMB231 cells [2]): loss of mitochondrial membrane potential | increase of intracellular ROS levels (MCF7 cells [3]): comparable | increase of intracellular ROS levels (MDAMB231 cells [4]): comparable | DNA damage (DNA laddering) (MCF7 cells [5]): resulted in DNA damage
